# Compound activity from PubChem.
# Compounds with a hit are over-represented: about 3.6% of the library has one in this group of screens.
# VIM-2 inh = blocks Pseudomonas aeruginosa VIM-2 metallo-beta-lactamase. inhibition, % at 5.6 µM. purified VIM-2, nitrocefin hydrolysis, epi-absorbance fluorescence. 0.89% of 290,000 active;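 active means inhibition above the mean of all tested compounds plus 3 SD, cutoff set per screening run, cut at about 7.5% in these data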;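 further: red hydrolysis product quenches plate fluorescence so inhibitors raise well fluorescence; 0% = enzyme with DMSO and 100% = DMSO without enzyme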
# pPAFAH inh = pPAFAH (human) enzyme inhibition. recombinant pPAFAH, FP-rhodamine probe fluorescence polarization. inhibition, % at 3.39 µM. 1.5% of 330,000 active. AID 463082;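 active means inhibition above the mean inhibition across the screen plus 3 SD, cut at about 25% in these data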;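 further: inhibitors block binding of the rhodamine activity-based probe so polarization drops; 0% = enzyme with DMSO and 100% = wells lacking pPAFAH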
# Target sequence (Q13093 whole entry, looked up): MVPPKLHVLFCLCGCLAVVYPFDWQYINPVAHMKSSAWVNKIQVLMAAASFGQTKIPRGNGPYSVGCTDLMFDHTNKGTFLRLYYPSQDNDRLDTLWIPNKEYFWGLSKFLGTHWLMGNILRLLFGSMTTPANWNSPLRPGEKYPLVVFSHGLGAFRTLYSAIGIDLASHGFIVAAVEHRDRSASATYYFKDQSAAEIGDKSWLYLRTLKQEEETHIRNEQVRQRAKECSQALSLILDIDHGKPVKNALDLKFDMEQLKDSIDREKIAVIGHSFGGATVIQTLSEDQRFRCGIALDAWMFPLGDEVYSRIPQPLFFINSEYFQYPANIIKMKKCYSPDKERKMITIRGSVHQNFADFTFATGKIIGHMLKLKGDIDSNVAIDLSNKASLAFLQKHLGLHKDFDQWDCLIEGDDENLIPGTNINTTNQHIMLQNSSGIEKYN
# PAFAH2 inh = PAFAH2 (human) inhibition; AID 492956; inhibition, % at 3.39 µM; recombinant PAFAH2, FP-rhodamine activity probe, fluorescence polarization; 0.99% of 340,000 active;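 active means inhibition above the mean over all tested compounds plus 3 SD, cut at about 30% in these data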;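 further: inhibitors block probe labeling of enzyme so polarization drops; 0% = enzyme with DMSO and 100% = wells lacking PAFAH2 protein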
# PAFAH1B3 inh = inhibitors of human PAFAH1B3; AID 492972; 0.28% of 340,000 active; inhibition, % at 3.39 µM; recombinant PAFAH1B3, FP-rhodamine probe, fluorescence polarization;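 active means inhibition above the screen-wide average of all tested compounds plus 3 SD, cut at about 25% in these data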;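 further: 0% = enzyme with DMSO only and 100% = wells lacking PAFAH1B3 protein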
# IMP-1 inhibitor = blocks Pseudomonas aeruginosa IMP-1 metallo-beta-lactamase; purified IMP-1, nitrocefin hydrolysis, epi-absorbance fluorescence; AID 1556; 0.45% of 290,000 active; inhibition, % at 5.6 µM;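 active means inhibition above the mean plus 3 SD of all compounds in the same screening run, cut at about 4.5% in these data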;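 further: 0% = IMP-1 with DMSO and 100% = DMSO wells lacking enzyme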
#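 assay system = purified recombinant IMP-1 metallo-beta-lactamase enzyme | schedule = 15 min preincubation plus 25 min reaction at 25 °C | signal = Epi-absorbance fluorescence, 480 nm excitation, 530 nm emission | read-out basis = percent inhibition from optical density relative to buffer-blank wells | controls = IMP-1 with DMSO as 0%, enzyme-free DMSO as 100%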
# PAFAH1B2 inh = blocks human PAF acetylhydrolase 1b catalytic subunit 2. P68402. recombinant PAFAH1B2, FP-rhodamine activity probe, fluorescence polarization. inhibition, % at 3.39 µM. 1.2% of 340,000 active;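 active means inhibition above the mean of all tested compounds plus 3 SD, cut at about 24% in these data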;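 further: 0% = enzyme with DMSO and 100% = wells lacking PAFAH1B2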
# Target sequence (P68402 whole entry, looked up): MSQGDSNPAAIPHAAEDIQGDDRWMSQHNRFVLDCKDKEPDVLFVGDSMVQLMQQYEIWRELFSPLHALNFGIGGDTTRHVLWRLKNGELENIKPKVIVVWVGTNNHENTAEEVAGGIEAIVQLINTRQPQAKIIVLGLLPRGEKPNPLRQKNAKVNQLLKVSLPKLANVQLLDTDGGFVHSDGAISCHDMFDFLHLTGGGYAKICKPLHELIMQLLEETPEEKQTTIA
# PAFAH2 FP conf = confirmation of human PAFAH2 inhibitors. inhibition, % at 3.39 µM. 65% of 2,300 active. recombinant PAFAH2, FP-rhodamine activity probe, fluorescence polarization. shares compounds with PAFAH2 inh;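 active means mean inhibition over three repeats above a set limit taken from the earlier primary screen, cut at about 30% in these data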;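 further: inhibitor blocks binding of rhodamine activity probe so polarization falls; 0% = enzyme with DMSO and 100% = wells lacking PAFAH2 protein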
# Active calls of the source: *; nt = not tested or not shown.
SMILES,VIM-2 inh,pPAFAH inh,PAFAH2 inh,PAFAH1B3 inh,IMP-1 inhibitor,PAFAH1B2 inh,PAFAH2 FP conf
Nc1cc(C(=O)OCC(=O)NCCC2=CCCCC2)ccc1Cl,nt,16,52*,-5,nt,3,38*
N=C1/C(=C/c2ccc(Br)o2)C(=O)N=C2SC(CC(=O)N3CCCC3)=NN12,-3,5,31*,0,-2,9,12
CN(Cc1cccs1)C(=O)C1CC(=O)N(Cc2ccccc2)C1 (configuration not stated),nt,-1,2,3,nt,6,nt
COc1cc(NC(=O)COC(=O)c2ccccc2SCC(=O)N2CCCC2)cc(OC)c1,nt,4,42*,4,nt,8,24
CC(NC(=O)COC(=O)/C=C/c1ccc([N+](=O)[O-])cc1)c1ccccc1 (configuration not stated),-1,11,12,-2,0,-4,nt
O=C(N/N=C/c1c(O)ccc2ccccc12)c1ccc[n+](CCO)c1,-4,5,4,8,-5,-1,nt
O=C1CC(c2ccccc2)CN1C(=O)c1cccnc1 (configuration not stated),-6,2,-2,0,-1,3,nt
CC(=O)c1ccc(NC(=O)COC(=O)CC2CC3CCC2C3)cc1 (configuration not stated),nt,22,34*,12,nt,9,14
O=C(c1ccccc1)n1ccc(-c2cccs2)n1,1,1,43*,-2,0,1,23
CC(C(=O)NCCS(=O)(=O)c1ccc(Br)cc1)S(=O)(=O)c1ccc(Cl)cc1 (configuration not stated),-1,5,3,4,0,18,nt
CCOc1ncccc1C(=O)OCC(=O)Nc1cccc(C(C)=O)c1,-5,19,62*,9,-3,6,55*
CC(C)NC(=O)NC(=O)COC(=O)c1ccc(OC(F)(F)F)cc1,0,4,9,6,-3,-2,nt
O=C(Cn1sc2ccccc2c1=O)N1CCN(C(=O)c2ccco2)CC1,-2,22,-3,5,-1,0,nt
O=[N+]([O-])c1ccc(O)c(/C=N/Nc2ccccc2Cl)c1,0,16,74*,11,-2,3,62*
CC(C)Cn1c(=S)[nH]c2cc(C(=O)O)ccc2c1=O,0,0,2,3,0,19,nt
O=C(COC(=O)/C=C/c1ccco1)NCc1ccccc1Cl,0,0,75*,7,-1,7,63*
O=C(CNC(=O)C1CCCCC1)OC(C(=O)c1ccccc1)c1ccccc1 (configuration not stated),nt,-4,2,5,nt,-4,nt
Cc1c(Cl)cccc1NC(=O)CSc1nc2ncc(Cl)cc2[nH]1,-7,5,0,0,-2,2,nt
CCOC(=O)c1c(O)cc(C)cc1Nc1ccccc1,1,3,7,6,-1,4,nt
COc1ccc(C(=O)Nc2cc(Cl)ccc2OC(=O)c2ccc(OC)cc2)cc1,-5,2,45*,3,-4,0,35*
CC1(C(=O)OCC(=O)Nc2ccccc2Cl)CC1(Cl)Cl (configuration not stated),0,6,1,8,0,1,nt
CCc1noc(C)c1C(=O)N1CCCSC1=Nc1ccccc1Cl,nt,-1,-1,3,nt,1,nt
O=C1C(=NO)C(c2ccccc2)Oc2ccccc21 (configuration not stated),nt,nt,6,22,nt,4,nt
Cc1ccc(C(=O)NCCC2=CCCCC2)cc1S(=O)(=O)N1CCCCC1,nt,-3,5,4,nt,6,nt
COC(=O)c1ccc(-c2ccc(/C=N/NC(=O)Cc3nnc(N)s3)o2)cc1,-3,7,43*,11,-3,0,18
SMILES,VIM-2 inh,pPAFAH inh,PAFAH2 inh,PAFAH1B3 inh,IMP-1 inhibitor,PAFAH1B2 inh,PAFAH2 FP conf
Cc1ccc(NC(=O)COC(=O)c2cc(-c3cccs3)nn2-c2ccccc2)cc1[N+](=O)[O-],-2,6,5,2,-1,3,nt
O=C(COC(=O)/C=C/c1ccco1)NCc1ccco1,-5,4,37*,17,-1,11,20
COc1ccc(C(=O)OCC(=O)NCc2ccccc2)c(OC)c1OC,-2,2,57*,-2,-2,2,56*
CN(C)c1ccc(C(CNC(=O)COc2ccc(Cl)cc2)N2CCCC2)cc1 (configuration not stated),-1,2,-3,2,0,6,nt
COc1ccc(/C=C/C(=O)OCC(=O)NC(C)CCc2ccccc2)cc1OC (configuration not stated),nt,6,64*,2,nt,6,59*
COc1ccc(NC(=O)/C(=C\c2ccccc2)NC(=O)c2ccco2)cc1,-3,6,1,7,-2,4,nt
CC1CCN(C(=O)COC(=O)c2cccs2)CC1,nt,6,35*,3,nt,6,21
Cc1ccc(S(=O)(=O)/N=C2\C=C(NS(=O)(=O)c3ccccc3)C(=O)c3ccccc32)cc1,nt,nt,30*,3,nt,3,14
Cc1cccc(NC(=O)COC(=O)c2ccc3nc(C)c(C)nc3c2)c1,nt,-4,71*,5,nt,1,49*
Cc1ccc(N2CCN(/N=C/c3cccnc3)CC2)cc1,0,nt,-6,8,-2,7,nt
COc1ccc(C2=Nc3cccc4cccc(c34)N2)cc1,-3,-1,2,16,-1,14,nt
Cc1cc(NC(=O)COC(=O)c2cc3c(s2)CCC(C)C3)no1 (configuration not stated),-2,-2,30*,5,-2,5,28
COCCNC(=O)c1onc(CSc2ccc(C(C)C)cc2)c1C(=O)O,-2,8,-3,3,-3,18,nt
O=C(COC(=O)c1ccc(O)cc1)NC(=O)NCc1ccccc1,nt,4,11,8,nt,5,nt
Oc1ccc(/C=N/N=C/c2ccc(O)c(O)c2)cc1O,2,9,54*,-3,-2,0,14
O=C1/C(=C\c2cc(Br)cc(Br)c2O)SC(=S)N1Cc1ccccc1,-9,12,-17,-59,4,-40,nt
Cc1ccc(S(=O)(=O)c2nc(-c3ccc(F)cc3)oc2N2CCOCC2)cc1,-3,4,-5,-4,-1,5,nt
CCOc1ccc(C=Nc2cccc3ncccc23)cc1,0,8,-1,3,-1,2,nt
Clc1cccc(CN2CCSCC2)c1Cl,-1,nt,1,9,-3,11,nt
CCN(CC)S(=O)(=O)c1ccc(/C=C/C(=O)OCC(=O)Nc2cccnc2Cl)cc1,nt,6,67*,8,nt,0,55*
COc1cc(C)c2c(c1C=O)Oc1c(c(C)c(O)c3c1C(O)OC3=O)OC2=O (configuration not stated),-1,7,49*,3,1,1,25
C=CCC[C@H](Cc1ccc(F)cc1)C(=O)OC[C@@H](NC(=O)[C@H](CC=C)CC(=O)NCCO)c1ccccc1,nt,8,-1,4,nt,4,nt
Cc1oc(-c2ccc(F)cc2)cc1-c1nn2c(-c3ccco3)nnc2s1,-3,nt,nt,nt,-3,nt,nt
